Measurements from ChEMBL document CHEMBL1124172 (J Med Chem, 1988).
Converted amounts (≈) assume the structure as drawn. The source made the active and inactive calls. The calls are words filed in the database; no cut-off is given here.

Columns and labels:
Mus musculus [1] = experiment: In vivo antitumor activity against P388 Lymphocytic Leukemia measured as Survivors on day 5 at 375 mg/kg; 6/6; format: functional
Mus musculus [2] = experiment: In vivo antitumor activity against P388 Lymphocytic Leukemia in mice at 375 mg/kg expressed as T/C value
Mus musculus [3] = experiment: In vivo antitumor activity against P388 Lymphocytic Leukemia measured as Survivors on day 5 at 187.5 mg/kg; 6/6; format: functional
Mus musculus [4] = experiment: In vivo antitumor activity against P388 Lymphocytic Leukemia measured as Survivors on day 5 at 1500 mg/kg; 6/6; format: functional
Mus musculus [5] = experiment: In vivo antitumor activity against P388 Lymphocytic Leukemia in mice at 750 mg/kg expressed as T/C value; format: functional
Mus musculus [6] = experiment: In vivo antitumor activity against P388 Lymphocytic Leukemia in mice at 187.5 mg/kg expressed as T/C value; format: functional
Mus musculus [7] = experiment: In vivo antitumor activity against P388 Lymphocytic Leukemia measured as Survivors on day 5 at 750 mg/kg; 6/6; format: functional
Mus musculus [8] = experiment: In vivo antitumor activity against P388 Lymphocytic Leukemia in mice at 1500 mg/kg expressed as T/C value; format: functional
A204 = experiment: In vitro cytotoxicity against human A204 Rhabdomyosarcoma cell line; format: functional, cell-based
Method in brief: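 A204 human rhabdomyosarcoma soft-agarose colony assay. 10^4 trypsin/EDTA-dissociated cells in 0.3% agarose over a 0.5% agarose base, in DMEM with 10% FCS, at 37 °C and 5% CO2. Compound was applied in an upper medium layer on day 1 for 24 h, then washed out. Colonies >60 µm were counted after 7–9 days by tetrazolium stain and image analysis. Quadruplicates with vehicle controls, at least four concentrations up to 100 or 1000 µg/mL. IC50 from a monoexponential least-squares fit over at least three preparations, mean ± SE.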

Mus musculus [9] = experiment: In vivo antitumor activity against P388 Lymphocytic Leukemia in mice at 325 mg/kg expressed as T/C value); Toxic; format: toxicity, organism-based; set-up: dose 325 mg/kg
Mus musculus [10] = experiment: In vivo antitumor activity against P388 Lymphocytic Leukemia in mice at 1300 mg/kg expressed as T/C value; Toxic; format: toxicity, organism-based; set-up: dose 1300 mg/kg
Mus musculus [11] = experiment: In vivo antitumor activity against P388 Lymphocytic Leukemia measured as survivors on day 5 at 40.60 mg/kg (repeat); 6/6; format: functional; settings: dose 40.6 mg/kg
Mus musculus [12] = experiment: In vivo antitumor activity against P388 Lymphocytic Leukemia measured as survivors on day 5 at 325 mg/kg (repeat); 0/6; format: functional
Mus musculus [13] = experiment: In vivo antitumor activity against P388 Lymphocytic Leukemia measured as Survivors on day 5 at 325 mg/kg; 0/6; format: functional
Mus musculus [14] = experiment: In vivo antitumor activity against P388 Lymphocytic Leukemia in mice at 162.50 mg/kg expressed as T/C value; format: functional; settings: dose 162.5 mg/kg
P388 = experiment: Weight difference when tested in vivo for antitumor activity against P388 Lymphocytic Leukemia; weight difference expressed as (T-C); format: functional, Mus musculus
Mus musculus [15] = experiment: Weight difference when tested in vivo for antitumor activity against P388 Lymphocytic Leukemia; weight difference expressed as (T-C); Not active; format: functional, organism-based
Mus musculus [16] = experiment: In vivo antitumor activity against P388 Lymphocytic Leukemia in mice at 81.25 mg/kg expressed as T/C value (repeat); format: functional
Mus musculus [17] = experiment: In vivo antitumor activity against P388 Lymphocytic Leukemia in mice at 162.5 mg/kg expressed as T/C value(repeat); format: functional
Mus musculus [18] = experiment: In vivo antitumor activity against P388 Lymphocytic Leukemia in mice at 650 mg/kg expressed as T/C value; Toxic; format: toxicity, organism-based; set-up: dose 650 mg/kg
Mus musculus [19] = experiment: In vivo antitumor activity against P388 Lymphocytic Leukemia measured as survivors on day 5 at 162.50 mg/kg (repeat); 6/6; format: functional; settings: dose 162.5 mg/kg
Mus musculus [20] = experiment: In vivo antitumor activity against P388 Lymphocytic Leukemia measured as Survivors on day 5 at 162.50 mg/kg; 6/6; format: functional; settings: dose 162.5 mg/kg
Mus musculus [21] = experiment: In vivo antitumor activity against P388 Lymphocytic Leukemia in mice expressed as T/C value; Toxic
Mus musculus [22] = experiment: In vivo antitumor activity against P388 Lymphocytic Leukemia in mice at 40.60 mg/kg expressed as T/C value (repeat); format: functional; settings: dose 40.6 mg/kg
Mus musculus [23] = experiment: In vivo antitumor activity against P388 Lymphocytic Leukemia measured as Survivors on day 5 at 1300 mg/kg; 0/6; format: functional
Mus musculus [24] = experiment: In vivo antitumor activity against P388 Lymphocytic Leukemia measured as survivors on day 5 at 81.25 mg/kg (repeat); 6/6; format: functional
Mus musculus [25] = experiment: In vivo antitumor activity against P388 Lymphocytic Leukemia measured as Survivors on day 5 at 650 mg/kg; 0/6; format: functional

With `CC(C)C(O)(C(=O)OCC1CC[N+]2([O-])CC[C@@H](O)[C@@H]12)C(C)O` (some centres not stated) the Survivors (Mus musculus [1]) was 6, the T/C (Mus musculus [2]) was 106% and the Survivors (Mus musculus [3]) was 6. It also gave a Survivors (Mus musculus [4]) of 6, a T/C (Mus musculus [5]) of 95% and a T/C (Mus musculus [6]) of 94%. It also gave a Survivors (Mus musculus [7]) of 6, a T/C (Mus musculus [8]) of 106% and an IC50 (A204) of 320 mg/L (≈ 1010 µM).
For `CC1C(=O)O[C@@H]2CCN3CC=C(COC(=O)C(C)(O)C1(C)O)[C@H]23` (some centres not stated), the IC50 (A204) was 316 mg/L (≈ 971 µM).
`CC(C)C(O)(C(=O)OCC1=CCN2CC[C@@H](O)[C@@H]12)C(C)O` (some centres not stated) [INDICINE] showed an IC50 (A204) of 34 mg/L (≈ 114 µM).
Work on `CC(C)[C@](O)(C(=O)OCC1=CC[N+]2([O-])CC[C@@H](O)[C@@H]12)[C@H](C)O` (some centres not stated) [INDICINE N-OXIDE] yielded an IC50 (A204) of 125 mg/L (≈ 396 µM).
`CC(C)C(O)(C(=O)OCC1CCN2CC[C@@H](O)[C@@H]12)C(C)O` (some centres not stated) was tested, and the T/C (Mus musculus [9]) was “Toxic”, the T/C (Mus musculus [10]) was “Toxic” and the Survivors (Mus musculus [11]) was 6. For the same compound, the Survivors (Mus musculus [12]) was 0, the Survivors (Mus musculus [13]) was 0 and the T/C (Mus musculus [14]) was 92%. For the same compound, the Weight difference (P388) was 0.5, the Weight difference (Mus musculus [15]) was “inactive” and the T/C (Mus musculus [16]) was 102%. For the same compound, the T/C (Mus musculus [17]) was 98%, the T/C (Mus musculus [18]) was “Toxic” and the Survivors (Mus musculus [19]) was 6. For the same compound, the Survivors (Mus musculus [20]) was 6, the T/C (Mus musculus [21]) was “Toxic” and the T/C (Mus musculus [22]) was 96%. It also gave a Survivors (Mus musculus [23]) of 0, an IC50 (A204) of 400 mg/L (≈ 1330 µM) and a Survivors (Mus musculus [24]) of 6. For the same compound, the Survivors (Mus musculus [25]) was 0.
With `C[C@H]1C(=O)O[C@@H]2CC[N+]3([O-])CC=C(COC(=O)[C@](C)(O)[C@]1(C)O)[C@H]23` (some centres not stated) [MONOCROTALINE N-OXIDE] the IC50 (A204) was 721 mg/L (≈ 2110 µM).
